SR-BI HDL uptake – mouse SR-BI HDL lipid transfer inhibition | ldlA[mSR-BI] CHO cells, DiI-HDL uptake fluorescence, 3 h | inhibition, % at 12.5 µM | actives 0.96% (n = 320,000);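 active = mean replicate inhibition of at least 70% and a set share of replicates each scoring 70 or more; inconclusive = meets just one of the two criteria; inactive = fails both criteria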;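 also: 0% = median of neutral control wells and 100% = median of positive control wells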
TLR9-MyD88 block – TLR9-MyD88 interaction inhibition | Q9NR96+Q99836 | CHO BLA complementation TLR9-MyD88, CCF4 FRET ratio | inhibition, % at 4.98 µM | actives 0.21% (n = 340,000);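 active = inhibition above the mean over all tested compounds plus 3 SD, cut at about 21% in these data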;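 also: 0% = DMSO only wells and 100% = clavulanate BLA inhibitor control wells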
SR-BI uptake up – SR-BI HDL lipid transfer activation; CHO ldlA[mSR-BI] cells, DiI-HDL uptake fluorescence, 3 h; 100 = double the neutral-control signal; activation, % at 12.5 µM; actives 0.096% (n = 320,000); AID 504775;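 active = mean replicate activation of at least 60% and every replicate at or above 60%; inconclusive = mean or all-replicate condition met, but not both; inactive = mean below 60% and not all replicates reaching 60%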;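 also: 0% = median plate neutral-control signal and 100% = twice that signal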
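Test system: SR-BI-overexpressing, LDLR-lacking CHO cells; Medium: Ham's F12 with 0.5% BSA, HEPES 25 mM, pH 7.4; Schedule: 3 h, 37 °C; Technique: bottom-read fluorescence, 550/595 nm.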
Hep lipid drop – hepatic lipid droplet formation modulation; inhibition, % at 6.5 µM; AML12 mouse hepatocytes, oleate lipid droplets, BODIPY imaging; actives 0.4% (n = 240,000);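 active = lipid droplet intensity inhibited by at least 50%, with more than 500 cells counted; inconclusive = wells with under 300 cells, treated as cytotoxic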
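Assay system: AML12 mouse liver cells | Compound dosing: One dose, 6.5 µM compound | Read-out basis: Droplet intensity reduction, % inhibition | Measured by: Fluorescence imaging, 20x objective, two fields per well | Schedule: Overnight treatment with compound plus oleate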
NOD2-RIPK2 inh – blocks binding of human NOD2 to RIPK2; O43353; CHO BLA complementation NOD2-RIPK2, CCF4 ratio; inhibition, % at 4.98 µM; actives 0.38% (n = 360,000); AID 624267; in the data active = inhibition above about 21%;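 also: 0% = vehicle only and 100% = reference blocker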
TLR4-MyD88 BLA – TLR4-MyD88 interaction inhibition in cells; inhibition, % at 8.4 µM; O00206+Q99836; actives 0.18% (n = 200,000); AID 861; HeLa CL3-4 TLR4/MyD88 BLA complementation, FRET ratio; in the data active = inhibition above about 25%;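 also: 0% = vehicle and 100% = reference inhibitor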
Active calls of the source: *; ? = inconclusive; / = no result given. Only some compounds are listed: those with a hit (about 1.6% of all), similar ones and a draw of the others.

SMILES | SR-BI HDL uptake | TLR9-MyD88 block | SR-BI uptake up | Hep lipid drop | NOD2-RIPK2 inh | TLR4-MyD88 BLA
CN(Cc1ccccc1)Cc1c(O)ccc2ccccc12 | -22.5 | 4.3 | 22.5 | 2.0 | -8.3 | /
Cc1cc(N2C(=O)C=CC2=O)c([N+](=O)[O-])cc1C | -32.8 | -0.2 | 32.8 | -2.3 | 21.9* | 5.2
Cc1ccccc1Cn1ccc(NC(=O)c2cc3nc(-c4ccco4)cc(C(F)(F)F)n3n2)n1 | 38.3 | -3.7 | -38.3 | / | 8.8 | 10.3
O=C(Nc1ccc(Cl)cc1)[C@@H]1[C@@H]2C(=O)N(c3ccc4ccccc4c3)C(=O)[C@@H]2[C@H]2C=CC=NN21 | 76.4* | 10.8 | -76.4 | 12.4 | 5.7 | 7.5
COC(=O)c1cc(NC(=O)c2cc(-c3ccc(OC)cc3)oc2C(F)(F)F)ccc1N1CCOCC1 | 85.7* | -3.7 | -85.7 | -3.6 | -11.9 | /
CCO[C@H]1OC(C(=O)N2CCCCCCC2)=C[C@@H](C)[C@@H]1CCCO | -13.7 | -9.1 | 13.7 | -18.5 | -0.7 | 6.8
Cc1cc(-c2ccccc2)nc(N/N=C/c2ccc(O)cc2)n1 | 78.7* | 0.5 | -78.7 | / | 7.7 | /
Cc1ccc(OCC(=O)N2CCN(c3nnc(-c4ccc(C)cc4)c4ccccc34)CC2)cc1 | 78.5* | 4.0 | -78.5 | 14.0 | -3.5 | -6.2
COc1ccc(-c2cc(-c3ccc(OC)cc3)c(C#N)c(SC)n2)cc1 | 79.9* | 5.4 | -79.9 | -6.0 | 4.2 | -13.1
O=C(NCc1ccccc1)c1cccc(COc2ccc3c(c2)CCC3)c1 | -10.5 | 3.4 | 10.5 | 22.1 | 2.9 | 2.5
Cc1c(NC(=O)CSCc2ccco2)c(=O)n(-c2ccccc2)n1C | -23.3 | -4.5 | 23.3 | -1.4 | 4.5 | /
Cc1nn(-c2ccccc2)c(C)c1/C=N/NC(=O)c1cc(-c2cccs2)[nH]n1 | 79.7* | -2.9 | -79.7 | ? | 4.5 | -10.4
CCOC(=O)c1c(NC(=O)c2c(-c3ccccc3)noc2C)sc(C)c1-c1ccccc1 | 75.1* | -7.6 | -75.1 | -9.4 | -8.4 | 0.0
C#CCOCCOCCOCCNc1nc(N2CCN(C(=O)CCCCCCCCCCNC(=O)[C@H](CCCCN)n3cc(C[C@@H](C)CC)nn3)CC2)nc(N2CCN(C(=O)CCCCCCCCCCNC(=O)[C@H](CCCN=C(N)N)n3cc(C[C@@H](C)CC)nn3)CC2)n1 | 41.7 | 34.0* | -41.7 | / | 73.3* | /
CN(Cc1ccc(Cl)cc1Cl)C(=O)CCNC(=O)c1ccco1 | -23.5 | -6.4 | 23.5 | / | -3.0 | /
CCc1ccc2nc(N(CCN(C)C)C(=O)/C=C/c3cccs3)sc2c1 | 5.2 | 3.5 | -5.2 | 4.9 | 9.8 | /
COc1ccc(Cl)cc1NC(=O)CC(=O)Nc1cc(Cl)ccc1OC | 33.7 | -13.6 | -33.7 | -12.0 | 1.8 | /
Cc1[nH]c2ccccc2c1/C=N/Nc1nc(Nc2ccccc2)nc(N2CCOCC2)n1 | 129.9* | -8.7 | -129.8 | / | 3.8 | 9.4
O=[N+]([O-])c1ccc(NN=Cc2cc(Br)ccc2O)nc1 | 134.8* | -1.1 | -134.7 | / | 5.7 | /
COCC(=O)Nc1nc2n(n1)C(c1ccc(Cl)cc1)CC(c1ccc(OC)cc1)N2 (stereo unspecified) | 73.6* | 4.3 | -73.6 | / | 16.7 | -6.4
COc1cc(OC)c(NC(=O)CCCNC(=O)Cn2cnc3sc(C)c(C)c3c2=O)cc1Cl | 81.4* | -7.5 | -81.4 | -7.5 | -8.8 | /
COC(=O)CN1CCN(C(=O)c2ccco2)CC1 | -6.1 | -9.8 | 6.1 | 3.2 | 3.7 | /
COc1ccc(OCC(=O)NNC(=O)Cn2c(=O)cnc3ccccc32)cc1 | -2.9 | -7.9 | 2.9 | / | 10.9 | /
Cc1ccc(/C=C/C(=O)NC(=S)Nc2ccc(S(=O)(=O)Nc3cc(C)on3)cc2)cc1 | -8.5 | -0.1 | 8.5 | 14.3 | 1.1 | /
COc1ccc(-c2ocnc2C(=O)NCc2nn(-c3ccccc3)nc2C)cc1 | 29.3 | -6.1 | -29.3 | 0.3 | -9.4 | /
Cc1c([N+](=O)[O-])cc(N2C(=O)C=CC2=O)cc1[N+](=O)[O-] | 47.7 | -10.8 | -47.7 | / | -4.8 | /
COc1ccc(-c2oc(/N=C/N3CCOCC3)c(C#N)c2-c2ccc(OC)cc2)cc1 | 72.2* | -2.9 | -72.2 | / | -30.1 | 12.8
COc1ccc2c(C#CCCO)c(-c3ccc(S(C)(=O)=O)cc3)sc2c1 | 82.7* | -11.4 | -82.7 | / | 16.9 | /
N#CCCN1CCCc2cc(N=Nc3ccc(C(F)(F)F)cc3)ccc21 | 98.1* | / | -98.1 | 38.4 | -12.0 | /
